Hits are enriched below; roughly 3.9% of the tested compounds scored in any of these assays.
TAAR1 antagonist: human TAAR1 antagonists, primary screen, Fluo-8 calcium fluorescence, CHO RD-HGA16 cells; Trace amine-associated receptor 1 (Homo sapiens), Q96RJ0; antagonist; inhibition, % at 3 µM; hit rate 1.5% among 360,000; AID 624466, 2012;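 active = inhibition above a per-plate cutoff, the mean inhibition of test compounds on that plate plus 3 SD, cut at about 49% in these data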;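 note: 0% = DMSO plus EC80 beta-PEA response and 100% = DMSO alone without agonist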
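Test system: CHO RD-HGA16 cells bearing hTAAR1 | Reagent: β-PEA, EC80 | Compound dosing: 3 µM, single point | Schedule: Dye loading 75 min at 37 °C, then 30 min room temperature | Signal: Calcium fluorescence with Fluo-8 | Evaluation: Percent inhibition of PEA-evoked calcium signal, max/basal emission ratio | Control set: DMSO-only wells and EC80 β-PEA-stimulated wells | Repeats: Singlicate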
m5-HT2A agonist: mouse Htr2a agonists via beta-arrestin recruitment, primary screen, cell-based, luminescence. hit rate 0.66% among 360,000. CHO-K1 mHTR2A beta-arrestin complementation; percent of 30 µM serotonin response. 5-hydroxytryptamine receptor 2A (Mus musculus), P35363. activation, % at 7.6 µM;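 active = activation above a run cutoff, the mean activation of all tested compounds plus 3 SD, cut at about 14% in these data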;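 note: 0% = plate median of compound wells and 100% = 30 µM serotonin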
M1 ag: human M1 muscarinic receptor agonists, primary screen, Fluo-8 calcium fluorescence, CHO-K1 cells, HTS. CHO-K1 hM1, agonist mode; 0% DMSO, 100% acetylcholine EC100. Muscarinic acetylcholine receptor M1 (Homo sapiens), P11229. activation, % at 3 µM. hit rate 0.33% among 360,000;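 active = activation above the run's mean compound activation plus 3 SD, cut at about 16% in these data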;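 note: peak over basal fluorescence ratio within a 140 s kinetic read after compound addition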
Target sequence (P11229 whole entry, looked up): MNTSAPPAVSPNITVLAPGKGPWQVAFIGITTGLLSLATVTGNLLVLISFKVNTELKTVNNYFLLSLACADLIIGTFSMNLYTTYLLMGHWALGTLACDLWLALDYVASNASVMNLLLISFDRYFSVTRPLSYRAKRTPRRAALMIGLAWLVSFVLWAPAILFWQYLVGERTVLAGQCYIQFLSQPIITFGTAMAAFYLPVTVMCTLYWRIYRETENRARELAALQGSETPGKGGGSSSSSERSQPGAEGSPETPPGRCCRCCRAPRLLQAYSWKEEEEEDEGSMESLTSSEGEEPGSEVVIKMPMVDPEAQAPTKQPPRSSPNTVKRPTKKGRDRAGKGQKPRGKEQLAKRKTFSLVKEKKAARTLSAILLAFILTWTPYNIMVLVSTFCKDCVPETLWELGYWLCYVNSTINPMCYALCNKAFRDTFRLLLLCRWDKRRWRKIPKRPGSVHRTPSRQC
CHRM1 PAM: human M1 muscarinic receptor positive allosteric modulators, primary screen, CHO-K1 cells, Fluo-8 calcium fluorescence, 1536-well; Muscarinic acetylcholine receptor M1 (Homo sapiens), P11229; CHO-K1 hM1, ACh EC20; 0% = ACh EC20, 100% = maximal ACh; activation, % at 3 µM; hit rate 0.088% among 360,000; AID 588819, 2011; in the data active = activation above about 19%, passing the limit was not always enough
CHRM1 antagonist: human M1 muscarinic receptor antagonists, primary screen, CHO-K1 cells, Fluo-8 calcium fluorescence, 1536-well; Muscarinic acetylcholine receptor M1 (Homo sapiens), P11229; CHO-K1 hM1, ACh EC80 antagonist; inhibition, % at 3 µM; hit rate 1.3% among 360,000;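 active = percent inhibition above its own plate's cutoff, namely the mean of that plate's compound wells plus 3 SD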;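 note: peak over basal fluorescence ratio during 140 s after agonist addition; 0% = ACh EC80 plus DMSO and 100% = DMSO alone without agonist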
TAAR1 agonist: human TAAR1 agonists, primary screen, Fluo-8 calcium fluorescence, CHO RD-HGA16 cells | hit rate 0.99% among 360,000 | vehicle wells 0%, saturating PEA agonist 100% | activation, % at 3 µM | Trace amine-associated receptor 1 (Homo sapiens), Q96RJ0;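 active = activation above the mean activation of all test compounds in the run plus 3 SD, cut at about 38% in these data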
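Repeats: no replicates (n 1) | Material: CHO-derived RD-HGA16 cells with stable Gα16 and human TAAR1 | Technique: Kinetic Fluo-8 calcium fluorescence | Schedule: 17-24 h seeding, 75 min 37 °C dye, 30 min RT | Evaluation: % activation from peak over basal fluorescence ratio, DMSO-to-PEA scaled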
* hit, by the source's call; . = no result given.

SMILES	TAAR1 antagonist	m5-HT2A agonist	M1 ag	CHRM1 PAM	CHRM1 antagonist	TAAR1 agonist
COC(=O)CCCCCCCCCC[N+]1(C)CCCCC1	-16.9	3.5	-14.1	-27.0	63.5*	0.3
O=C(O)c1cc([N+](=O)[O-])ccc1NCCCc1ccccc1	-6.4	0.7	18.4*	-2.2	-24.4	-0.2
CCOC(=O)Cn1nc(C)c(NC(=O)COc2ccccc2[N+](=O)[O-])c1C	-19.5	-2.0	-2.1	9.1	-6.6	0.7
O=C(O)C(c1ccccc1)N1C(=O)/C(=C\c2ccc(O)c(O)c2)SC1=S (stereo not drawn)	15.7	2.0	12.9	-8.6	16.7	19.6
Cc1ccc(C(=O)N2NC(c3ccc(F)cc3)C3C(=O)N(c4ccc(C)c(C)c4)C(=O)C32)cc1 (stereo not drawn)	5.0	5.4	8.7	15.2	1.6	37.7*
NC(=O)c1ccc(=O)n(Cc2ccc(Cl)cc2Cl)c1	-13.7	1.4	-4.5	12.2	-19.9	0.6
CCCNC(=O)Cn1c(=O)/c(=C/c2ccc(-c3ccc([N+](=O)[O-])cc3)o2)s/c1=C\C(=O)C(C)(C)C	10.9	-2.6	73.5*	-17.9	65.0*	14.0
Cc1cccc(CC(Cc2nc3ccccc3[nH]2)c2nc3ccccc3[nH]2)c1 (stereo not drawn)	52.3*	3.6	-3.8	-3.8	3.8	14.3
CCCc1nnc(NC(=O)Cn2c(=O)sc3ccccc32)s1	-0.3	-6.5	1.4	0.1	6.8	46.0*
CC(C)(C)C(=O)Nc1cccc(-c2nc3ccccc3c(=O)o2)c1	-22.1	3.3	-0.6	-2.1	-3.4	6.8
Cc1ccc(NC(=O)c2cc(-c3cc(C)c(C)cc3O)n[nH]2)cc1C	-13.2	0.8	6.2	28.4*	-24.0	-0.5
O=C(Cn1nc2n(c1=O)-c1ccccc1SC2)N/N=C/c1cccs1	-10.4	2.0	-3.3	13.8	-20.1	0.4
CC(C)CCNC(=O)[C@@H](Cc1ccccc1)NC(=O)CC[C@H]1O[C@@H](n2ccc(=O)[nH]c2=O)[C@H](O)[C@@H]1O	-11.3	4.1	4.0	8.4	-26.3	1.6
O=C(COc1ccc(S(=O)(=O)N2CCOCC2)cc1)NCc1ccccc1	-20.4	-5.9	-2.2	-7.4	29.2*	0.9
O=C(C1CCCN(S(=O)(=O)c2cccs2)C1)N1CCN(C2CCCCC2)CC1 (stereo not drawn)	11.6	1.1	-9.6	-17.1	17.3*	-1.0
CCN(Cc1ccncc1)C(=O)c1cc(COc2ccc(OC)cc2Cl)on1	-15.2	-1.1	-3.3	2.9	-3.2	-0.5
CCOc1ccc(-c2c(C(=O)N/N=C/c3c[nH]c4ccccc34)nnn2-c2nonc2N)cc1	52.9*	-1.5	2.4	8.9	0.6	3.9
CN(C(=O)c1ccc(NC(=O)C2CCN(C(=O)OC(C)(C)C)CC2)cc1)C1CC1	-1.1	-2.5	-3.3	3.5	-1.9	5.3
CN1CCN(C(=O)CSc2nc(-c3ccncc3)ccc2C#N)CC1	-0.8	-1.6	-4.1	-9.8	25.9*	6.2
CCCCCN(C(=O)CCC(=O)OCC(=O)c1ccc(C(C)CC)cc1)c1c(N)n(CCCC)c(=O)[nH]c1=O (stereo not drawn)	.	14.2	-0.5	15.1	-18.5	.
CC(C)(C)NC(=O)C1CCC(CNS(=O)(=O)c2cccc3nsnc23)CC1 (stereo not drawn)	75.7*	5.8	-2.3	-0.4	2.9	41.8*
COc1cccc(N(C(=O)CCl)C(C(=O)NCCc2ccccc2)c2cccs2)c1 (stereo not drawn)	0.5	9.1	-8.8	15.4	-10.8	33.9
COc1ccc(NC(=O)CSc2nc3ccccc3c(=O)n2CCNC(C)=O)c(OC)c1	-3.4	-3.6	-3.0	2.4	-1.9	1.5
Cc1cc(Oc2ccc(=O)n(C)n2)nc(SCCOc2ccccc2)n1	-27.3	-3.3	-2.0	7.4	-15.1	5.1
COc1ccc(N(C)S(=O)(=O)c2cccc(C(=O)Nc3nc4ccccc4[nH]3)c2)cc1	54.7*	1.9	-4.4	-15.4	34.5*	8.6
SMILES	TAAR1 antagonist	m5-HT2A agonist	M1 ag	CHRM1 PAM	CHRM1 antagonist	TAAR1 agonist
O=C(NCCCN1CCc2ccccc2C1)Nc1ccc(Br)cc1	7.8	3.7	-0.9	-14.1	43.6*	28.1
O=c1[nH]c(=O)n(C(c2ccccc2)c2ccccc2)cc1Br	-24.4	-3.3	-6.2	-6.8	11.5	3.6
CCN(CC)CCNCC(O)(c1ccc(Cl)cc1)c1ccc(Cl)cc1	4.8	-9.4	-12.8	-33.0	51.0*	6.5
CCN(CC)S(=O)(=O)c1cccc(NC(=O)c2ccc(SC)cc2OC)c1	51.6*	-5.7	-4.7	-9.2	14.4	5.1
O=C(N[C@H](Cc1ccccc1)C(=O)N1CCN(CC(=O)N2CCCC2)CC1)[C@H]1O[C@@H](n2ccc(=O)[nH]c2=O)[C@H](O)[C@@H]1O	-4.1	.	.	.	.	1.6
COC(=O)C1=C(C)N(Cc2cccc(C(F)(F)F)c2)C(=NCc2ccccc2C(F)(F)F)NC1c1ccc(Cl)cc1 (stereo not drawn)	-23.5	.	.	.	.	2.5
CCCCN(CC)CCCNC(=O)C1CCN(c2ncnc3c2sc2cccc(F)c23)CC1	-18.8	0.4	-5.5	-17.8	42.0*	0.8
Oc1ccc(Cl)cc1CNCc1cccc2ccccc12	7.7	-5.7	-2.5	-10.7	23.5	16.2
O=CNc1cc(-c2ccsc2)cn2c(-c3ccccc3)cnc12	60.2*	-5.0	1.7	-6.5	15.8	8.4
CCOC(=O)C1CCCN(CCC(=O)Nc2ccc3c(c2)CCC3)C1 (stereo not drawn)	17.7	-1.3	23.1*	-7.5	-5.0	35.5
CN(C)S(=O)(=O)c1ccc(NC(=O)c2cc(-c3cccs3)nc3ccccc23)cc1	41.9	0.1	-1.1	-15.6	41.7*	17.9
O=C(NNC(=O)c1ccc(Cl)c(Cl)c1)c1cccnc1	-33.5	-3.6	-2.3	7.5	-15.5	5.3
CCN(CC(=O)Nc1ccc(NC(C)=O)cc1)C(=O)CCCc1nc2ccccc2s1	-10.3	2.6	-0.2	8.6	-17.8	2.5
COc1cc(C2SCC(=O)N2Cc2ccccc2)cc(OC)c1OC (stereo not drawn)	-23.9	-3.4	-4.9	2.3	-3.8	0.9
CCOc1ccc2c(c1)c(=O)c(S(=O)(=O)c1ccc(CC)cc1)cn2C	-4.5	-6.9	0.9	11.7	-9.9	-0.1

Screening data as filed in PubChem.
